ChEMBL document CHEMBL2384971, “Bioactive limonoid and triterpenoid constituents of Turraea pubescens” (J Nat Prod, 2013)

How the values were obtained:
[1] = system: HL-60; assay: Cytotoxicity against human HL60 cells by MTT assay; type: functional, cell-based
[2] = system: Artemia salina; assay: Toxicity in brine shrimp larva assessed as corrected mortality at 100 ppm after 24 hrs by microscopic analysis relative to control; type: functional
In short: (§1)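 Artemia salina larvae tested by a microwell method. Corrected mortality was derived from treatment-group mortality (Mt) against vehicle-control-group mortality (Mc).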

[3] = system: RAW264.7; assay: Antiinflammatory activity against LPS-stimulated mouse RAW264.7 cells assessed as inhibition of NO production after 18 hrs by Griess method; type: functional, cell-based; conditions: RAW264.7, 18 h
In short: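 RAW 264.7 murine macrophages were seeded at 2 × 10^5 cells/well in RPMI 1640 with 10% FBS at 37 °C under 5% CO2 and preincubated for 24 h. Cells were then exposed for 18 h to serial dilutions (top concentration 25 μM; DMSO solutions diluted in medium) plus 1 μg/mL LPS. Supernatants were mixed with Griess reagents A and B in triplicate and read at 570 nm after 5 min.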

[4] = system: RAW264.7; assay: Cytotoxicity against mouse RAW264.7 cells at 50 uM by MTT assay; type: cell-based; conditions: raw264.7, 50 µM
[5] = system: Artemia salina; assay: Toxicity in brine shrimp larva assessed as corrected mortality at 10 ppm after 24 hrs by microscopic analysis relative to control; type: functional; in short: as §1
[6] = system: Artemia salina; assay: Toxicity in brine shrimp larva assessed as corrected mortality at 50 ppm after 24 hrs by microscopic analysis relative to control; type: functional; in short: as §1

SMILES | IC50 [1] [µM] | mortality at 100 ppm [2] [%] | IC50 [3] [µM] | Activity [4] | mortality at 10 ppm [5] [%] | mortality at 50 ppm [6] [%]
C=C1[C@@H]([C@@]2(C)C=CC(=O)C(C)(C)[C@@H]2CC(=O)OC)[C@@H](OC(C)=O)[C@H](OC(C)=O)[C@@]2(C)[C@H](C3=CC(O)OC3=O)C[C@H]3O[C@]132 (some centres not stated) | < 10 | < 50 | > 20 | Non-toxic |  | 
C=C1[C@@H]([C@@]2(C)[C@H](OC(C)=O)CC(=O)C(C)(C)[C@@H]2CC(=O)OC)[C@@H](OC(C)=O)[C@H](OC(=O)C(C)C)[C@@]2(C)[C@H](c3ccoc3)C[C@H]3O[C@]132 | < 10 | 81.7 | > 20 | Non-toxic | 60.8 | 61.8
C=C1[C@@H]([C@@]2(C)C=CC(=O)C(C)(C)[C@@H]2CC(=O)OC)[C@@H](OC(C)=O)[C@H](OC(=O)C(C)C)[C@@]2(C)[C@H](c3ccoc3)C[C@H]3O[C@]132 | < 10 |  | > 20 | Non-toxic |  | 
C=C1[C@@H]([C@@]2(C)C=CC(=O)C(C)(C)[C@@H]2CC(=O)OC)[C@@H](OC(C)=O)[C@H](OC(=O)C(C)CC)[C@@]2(C)[C@H](c3ccoc3)C[C@H]3O[C@]132 (some centres not stated) | < 10 |  | > 20 | Non-toxic |  | 
CCC(=O)O[C@@H]1C[C@H](OC(C)=O)[C@@]2(C)[C@@H]([C@@H](O)[C@@H](OC(C)=O)[C@@]3(C)C4=CC[C@@H](c5ccoc5)[C@]4(C)CC[C@@H]32)C1(C)C | < 10 |  | > 20 | Non-toxic |  | 
C/C=C(\C)C(=O)O[C@H]1C[C@@H](OC(=O)CC)[C@@]2(C(=O)OC)CO[C@H]3[C@H]4O[C@]5(C)[C@H]6C[C@H](OC7OC=C[C@@]76O)[C@]5(O)[C@@]4(C)C4[C@]1(CO[C@]4(O)C(=O)OC)[C@@H]32 (some centres not stated) | < 10 |  | > 20 | Non-toxic |  | 
C/C=C(\C)C(=O)O[C@H]1C[C@@H](OC(=O)CC)[C@@]2(C(=O)OC)CO[C@H]3[C@@H](O)[C@@](C)(C45OC4(C)C4C[C@H]5O[C@@H]5OC=CC45O)C4[C@]1(CO[C@]4(O)C(=O)OC)[C@@H]32 (some centres not stated) | < 10 |  | > 20 | Non-toxic |  | 
CO[C@H]1O[C@@H]([C@@H]2OC2(C)C)C[C@H]1[C@@H]1CC=C2[C@]3(C)[C@H](O)C[C@H]4C(C)(C)C(=O)C=C[C@]4(C)[C@H]3CC[C@]21C | < 10 |  | 17.4 | Non-toxic |  | 
CO[C@@H]1O[C@@H]([C@@H]2OC2(C)C)C[C@H]1[C@@H]1CCC2[C@]3(C)[C@H](O)C[C@H]4C(C)(C)C(=O)C=C[C@]4(C)[C@H]3CC[C@]21C (some centres not stated) | < 10 |  | > 20 | Non-toxic |  | 
CC(=O)O[C@@H]1C[C@H]2C(C)(C)C(=O)C=C[C@]2(C)[C@H]2CC[C@]3(C)C(=CC[C@H]3[C@H]3COC(C)(C)[C@@H](O)[C@H](O)C3)[C@@]21C | < 10 | 69.8 | > 20 | Non-toxic | 0 | 6.7
CC(=O)O[C@H]1C[C@@H]2[C@@]3(C)C=CC(=O)C(C)(C)[C@@H]3C[C@@H](O)[C@@]2(C)C2=CC[C@@H](c3ccoc3)[C@@]21C | < 10 | 85 | 11.9 | Non-toxic | 20.6 | 83.5
CCC(=O)O[C@@H]1C[C@H](OC(C)=O)[C@@]2(C)[C@H]3[C@@H](OC[C@]13C)[C@@H](O)[C@@]1(C)C3=CC[C@@H](c4ccoc4)[C@]3(C)CC[C@@H]12 | < 10 | 75.6 | 18.5 | Non-toxic | 0 | 36.3
C=C1[C@@H]([C@@]2(C)C=CC(=O)C(C)(C)[C@@H]2CC(=O)OC)[C@@H](OC(C)=O)[C@H](OC(C)=O)[C@@]2(C)[C@H](c3ccoc3)C[C@H]3O[C@]132 | < 10 | < 50 | > 20 | Non-toxic |  | 
C[C@@H](C[C@@H](O)[C@H](O)C(C)(C)O)[C@@H]1CC[C@]2(C)C3=CC[C@H]4C(C)(C)[C@@H](O)CC[C@]4(C)[C@H]3CC[C@@]12C | < 10 |  | > 20 | Non-toxic |  | 
C/C=C(\C)C(=O)O[C@H]1C[C@@H](OC(C)=O)[C@@]2(C(=O)OC)CO[C@H]3[C@@H](O)[C@@](C)([C@]45O[C@@]4(C)[C@@H]4C[C@H]5O[C@@H]5OC=C[C@@]54O)[C@H]4[C@]1(CO[C@]4(O)C(=O)OC)[C@@H]32 [AZADIRACHTIN A] | < 10 | 81.7 | > 20 | Non-toxic | 12.5 | 59.6
C[C@@H](C[C@@H](O)[C@@H]1OC1(C)C)[C@@H]1CC[C@]2(C)C3=CC[C@H]4C(C)(C)[C@@H](O)CC[C@]4(C)[C@H]3CC[C@@]12C [DIHYDRONILOTICIN] | < 10 |  | > 20 | Non-toxic |  | 
CC(=O)O[C@H]1C[C@@H]2[C@@]3(C)CCC(=O)C(C)(C)[C@@H]3C[C@@H](O)[C@@]2(C)C2=CC[C@@H](c3ccoc3)[C@@]21C [MZIKONONE] | < 10 | 76.4 | > 20 | Non-toxic | 0 | 36.9
CC(=O)O[C@@H]1[C@H](O)[C@H]2C(C)(C)C(=O)C=C[C@]2(C)[C@H]2CC[C@]3(C)C(=CC[C@H]3c3ccoc3)[C@]12C [NIMONOL] | < 10 |  | > 20 | Non-toxic |  | 
C=C1C2=CC[C@H](c3ccoc3)[C@]2(C)[C@@H](OC(C)=O)[C@H](OC(C)=O)[C@@H]1[C@@]1(C)C=CC(=O)C(C)(C)[C@@H]1CC(=O)OC [TURRAFLORIN A] | < 10 | < 50 | 15.4 | Non-toxic |  | 
C=C1[C@@H]([C@@]2(C)C=CC(=O)C(C)(C)[C@@H]2CC(=O)OC)[C@@H](OC(C)=O)[C@H](OC(=O)C(C)C)[C@@]2(C)[C@H](C(=O)O)C[C@H]3O[C@]132 [TURRAPUBESIC ACID B] | < 10 |  | > 20 | Non-toxic |  | 
C=C1[C@@H]([C@@]2(C)C=CC(=O)C(C)(C)[C@@H]2CC(=O)OC)[C@@H](OC(C)=O)[C@H](OC(=O)Cc2ccccc2)[C@@]2(C)[C@H](C3=CC(=O)OC3O)C[C@H]3O[C@]132 (some centres not stated) [TURRAPUBESIN E] | < 10 | < 50 | > 20 | Non-toxic |  | 
C=C1[C@@H]([C@@]2(C)[C@H](OC(C)=O)CC(=O)C(C)(C)[C@@H]2CC(=O)OC)[C@@H](OC(C)=O)[C@H](OC(C)=O)[C@@]2(C)[C@H](c3ccoc3)C[C@H]3O[C@]132 [TURRAPUBIN A] | < 10 | 54.7 | > 20 | Non-toxic | 0 | 0.8
C=C1[C@@H]2[C@@H](O[C@H]3CC(=O)C(C)(C)[C@H](CC(=O)OC)[C@]32C)[C@H](OC(C)=O)[C@@]2(C)[C@H](c3ccoc3)C[C@H]3O[C@]132 [TURRAPUBIN D] | < 10 |  | > 20 | Non-toxic |  | 
C=C1[C@@H]([C@@]2(C)C=CC(=O)C(C)(C)[C@@H]2CC(=O)OC)[C@@H](OC(C)=O)[C@H](O)[C@@]2(C)[C@H](c3ccoc3)C[C@H]3O[C@]132 [TURRAPUBIN E] | < 10 | < 50 | > 20 | Non-toxic |  | 
C=C1[C@@H]([C@@]2(C)C=CC(=O)C(C)(C)[C@@H]2CC(=O)OC)[C@@H](OC(C)=O)[C@H](OC(=O)C(C)C)[C@@]2(C)[C@H](C3=CC(O)OC3=O)C[C@H]3O[C@]132 (some centres not stated) [TURRAPUBIN H] | < 10 | < 50 | > 20 | Non-toxic |  | 
